S1P4 antagonist – antagonists of human S1P4 receptor; O95977; S1P4-expressing cells, antagonist mode, reporter read-out; inhibition, % at 4.98 µM; 220,000 tested, 0.26% active; AID 1510; in the data active means inhibition above about 29%;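 further: 0% = wells stimulated with agonist and 100% = vehicle wells without agonist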
Mdm2 ligase inh – blocks human Mdm2 ubiquitin ligase activity; Q00987; cell-based MDM2 ubiquitination luciferase reporter, 2 h; 0 = plate control, 100 = twice control, blank-subtracted; signal enhancement, % at 5 µM; 210,000 tested, 0.11% active;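 active means signal enhancement of 30% or more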;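 further: luminescence tracks abundance of the self-degrading MDM2-luciferase fusion protein; higher signal means inhibition of MDM2 E3 ligase activity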
Target sequence (Q00987 whole entry, looked up, the tested form may be a part): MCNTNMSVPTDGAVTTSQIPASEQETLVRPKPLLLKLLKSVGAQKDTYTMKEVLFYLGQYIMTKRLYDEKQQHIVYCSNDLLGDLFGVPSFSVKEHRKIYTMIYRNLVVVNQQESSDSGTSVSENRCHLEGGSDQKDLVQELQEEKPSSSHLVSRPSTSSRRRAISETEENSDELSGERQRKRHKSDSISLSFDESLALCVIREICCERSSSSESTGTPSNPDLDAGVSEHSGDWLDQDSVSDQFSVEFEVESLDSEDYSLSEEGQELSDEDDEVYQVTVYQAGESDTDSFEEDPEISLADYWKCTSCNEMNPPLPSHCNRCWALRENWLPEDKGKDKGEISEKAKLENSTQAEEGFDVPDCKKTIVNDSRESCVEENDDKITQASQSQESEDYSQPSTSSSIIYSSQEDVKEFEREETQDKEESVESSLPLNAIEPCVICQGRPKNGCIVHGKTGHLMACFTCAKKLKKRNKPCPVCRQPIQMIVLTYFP
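Test system: mammalian cells stably expressing self-ubiquitinating, self-degrading MDM2 E3–luciferase fusion; Amount: 2000 cells in each well; Medium: DMEM; Schedule: 4 h settle plus 2 h compound, 37 °C; Technique: SteadyLite luciferase luminescence after 15 min room-temperature reagent incubation; Benchmarks: plate control and blank wells.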
L major viab – reduces viability of Leishmania major promastigotes | resazurin fluorescence viability | inhibition, % at 10 µM | 200,000 tested, 9% active | AID 1063; in the data active means inhibition above about 50%;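 further: promastigotes grown with compound for 44 hours at 28 °C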
S1P3 antagonist – S1P3 (human) receptor antagonism. Q99500. CHO S1P3 NFAT-BLA reporter, FRET fluorescence, antagonist mode. inhibition, % at 4.98 µM. 170,000 tested, 0.27% active. AID 485;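 active means inhibition above the plate cutoff, the mean inhibition of test wells on that plate plus 3 SD, cut at about 28% in these data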;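 further: cells challenged with S1P at its EC80 of 0.8 µM; blue over green emission ratio from cleaved BLA substrate after 4 h stimulation; 0% = S1P-stimulated wells and 100% = unstimulated DMSO-only wells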
S1P4 ag – agonists of human S1P4 receptor. O95977. S1P4-expressing cell line, agonist reporter assay. activation, % at 4.98 µM. 220,000 tested, 0.35% active; in the data active means activation above about 11%;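 further: 0% = DMSO vehicle and 100% = reference agonist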
* hit, by the source's call; . = no result given. This excerpt belongs to a sample that is enriched for hits.

SMILES	S1P4 antagonist	Mdm2 ligase inh	L major viab	S1P3 antagonist	S1P4 ag
COc1ccccc1NC(=S)Nc1ccc2cn[nH]c2c1	-19	5	22	0	3
N#Cc1ccccc1NC(=O)CNc1ccccc1N1CCCCC1	6	-3	71*	.	-2
Cc1cc(/C=N/n2cnnc2)c(C)n1-c1ccc(OCc2ccc(Cl)cc2)cc1	-10	-16	98*	.	-2
O=C(CCNc1ccc(Br)cc1)c1cccc([N+](=O)[O-])c1	-16	9	88*	7	-2
Cc1nn(-c2ccc(Cl)cc2)c(=O)c2ccccc12	1	-6	-3	5	0
Cc1nn(C)cc1C(C(=O)NC1CCCCC1)N(C(=O)Cc1cccs1)c1ccc(Cl)cc1 (stereo unspecified)	-24	-7	85*	-3	-1
CCn1c(SCc2ccccc2)nnc1C1CCCCC1	-15	-8	-4	-12	1
CN1CCN(CCCN2c3ccccc3Sc3ccc(Cl)cc32)CC1	5	.	100*	-2	2
CN1/C(=C\C=C2/SC(=S)NC2=O)C(C)(C)c2ccccc21	-11	-20	92*	-4	-1
O=C1NC2(CCCCC2)C(=O)N1Cc1cccc(C(F)(F)F)c1	-21	9	98*	-12	0
CCn1cc(C(=O)N2CCn3c(nc4ccccc43)C2)c(=O)c2ccc(C)nc21	-22	-11	-6	68*	-2
Cc1cccc(NC(=S)NC(C)C(c2ccccc2)N2CCN(C)CC2)c1C (stereo unspecified)	-6	1	2	-19	0
Cc1ccc(S(=O)(=O)CCC(=O)OCC(=O)NC(N)=O)cc1	7	-3	.	-10	-1
CCOC(=O)C1(Cc2cccc(F)c2)CCN(Cc2cnn(CC)c2)CC1	7	-14	37	18	-3
CCN(CC)S(=O)(=O)c1ccc(C)c(NC(=S)N2CCN(C/C=C/c3ccccc3)CC2)c1	-36	-15	60*	6	2
COCCN1CN=C(Nc2nc3ccccc3s2)NC1	8	-32	-2	8	-2
CC1(C)CC(=O)C2=C(C1)OC(N)=C(C#N)C21C(=O)N(Cc2ccccc2Cl)c2ccccc21 (stereo unspecified)	-2	-13	59*	.	-1
O=C(CN1CCN(Cc2ccccc2Cl)C1=O)NCc1ccccn1	5	-11	.	5	0
CCCc1nc(SCc2ccccn2)c2c(=O)n(C)c(=O)n(C)c2n1	-20	-7	2	17	4
O=C(NCCN1CCN(C(=O)c2cccs2)CC1)C(=O)Nc1ccc(Br)cc1	0	-8	73*	.	0
O=C(/C=C/c1cccs1)Nc1ccc(N2CCOCC2)c(S(=O)(=O)Nc2ccccc2Cl)c1	2	-8	99*	19	-1
COc1ccc(OC)c(Nc2nc(-c3sc(C)nc3C)cs2)c1	13	-11	21	14	3
Cc1ccccc1-n1c([C@@H]2C[C@H]2c2ccccc2)n[nH]c1=S	4	-8	.	-11	-1
Cc1c(NC(=S)NC(=O)c2sc3ccccc3c2Cl)cccc1C(=O)O	-16	-12	-4	-15	1
CC(C)(C)n1nnnc1C(c1cccc(C#N)c1)N1CCC(Cc2ccccc2)CC1 (stereo unspecified)	-21	-5	83*	9	-1
SMILES	S1P4 antagonist	Mdm2 ligase inh	L major viab	S1P3 antagonist	S1P4 ag
CC(C)(C)n1nc2c(c1NC(=O)c1cccc(C(F)(F)F)c1)CS(=O)C2 (stereo unspecified)	0	-2	-9	-4	1
CCCc1nc2oc3cc(OC)ccc3c(=O)c2c(=O)n1Cc1ccco1	-13	-8	14	-4	1
O=C1Nc2ccccc2N(O)N1c1ccc(S(=O)(=O)N2CCOCC2)cc1	-5	-9	-3	0	2
CCNC(=O)NC(=O)C(C)OC(=O)CCCSc1nc2ccccc2s1 (stereo unspecified)	4	-4	64*	-2	0
CCOC(=O)Cn1c(=O)oc2cc(S(=O)(=O)N3CCC(N4CCCCC4)CC3)ccc21	-9	-11	-13	20	0
Cc1c(N=C2SCC(=O)N2/N=C\c2ccc(Br)cc2)c(=O)n(-c2ccccc2)n1C	-6	-28	76*	0	0
Cc1nc2ccccc2nc1N/N=C/c1ccc(O)cc1	-15	-7	.	0	1
COc1cccc(-c2nc(CS(=O)(=O)CC(=O)NCCCN3CCc4ccccc4C3)c(C)o2)c1	-12	-8	17	14	0
Cc1ccc(/C=N/Nc2nc3ccccc3[nH]2)s1	-13	-9	57*	7	3

Screening results from PubChem BioAssay.
